Calls of active or inactive are those of the source. The calls are words filed in the database; no cut-off is given here.
Experiments:
[1] = target: T1, Prostaglandin G/H synthase 1 (Mus musculus, UniProt P22437); assay: Inhibition against prostaglandin G/H synthase 1 from mouse resident macrophages
T1 sequence (P22437 whole entry): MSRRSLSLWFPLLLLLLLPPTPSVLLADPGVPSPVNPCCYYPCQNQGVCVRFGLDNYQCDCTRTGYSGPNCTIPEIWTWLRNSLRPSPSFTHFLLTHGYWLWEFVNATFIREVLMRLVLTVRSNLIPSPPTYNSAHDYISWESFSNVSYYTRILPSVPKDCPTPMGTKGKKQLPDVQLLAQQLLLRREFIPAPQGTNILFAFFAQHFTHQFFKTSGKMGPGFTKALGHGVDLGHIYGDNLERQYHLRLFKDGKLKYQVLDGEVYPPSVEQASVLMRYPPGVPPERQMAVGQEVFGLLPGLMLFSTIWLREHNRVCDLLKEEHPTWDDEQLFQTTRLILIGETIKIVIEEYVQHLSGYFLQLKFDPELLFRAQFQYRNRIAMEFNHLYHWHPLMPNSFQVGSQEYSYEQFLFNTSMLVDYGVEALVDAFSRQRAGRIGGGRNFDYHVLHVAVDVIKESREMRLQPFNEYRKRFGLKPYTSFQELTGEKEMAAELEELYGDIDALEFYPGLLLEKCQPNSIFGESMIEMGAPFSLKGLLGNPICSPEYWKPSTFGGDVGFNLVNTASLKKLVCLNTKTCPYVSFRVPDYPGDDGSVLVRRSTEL

[2] = target: T2, Prostaglandin G/H synthase 2 (Mus musculus, UniProt Q05769); assay: Inhibition against prostaglandin G/H synthase 2 from mouse resident macrophages
T2 sequence (Q05769 whole entry): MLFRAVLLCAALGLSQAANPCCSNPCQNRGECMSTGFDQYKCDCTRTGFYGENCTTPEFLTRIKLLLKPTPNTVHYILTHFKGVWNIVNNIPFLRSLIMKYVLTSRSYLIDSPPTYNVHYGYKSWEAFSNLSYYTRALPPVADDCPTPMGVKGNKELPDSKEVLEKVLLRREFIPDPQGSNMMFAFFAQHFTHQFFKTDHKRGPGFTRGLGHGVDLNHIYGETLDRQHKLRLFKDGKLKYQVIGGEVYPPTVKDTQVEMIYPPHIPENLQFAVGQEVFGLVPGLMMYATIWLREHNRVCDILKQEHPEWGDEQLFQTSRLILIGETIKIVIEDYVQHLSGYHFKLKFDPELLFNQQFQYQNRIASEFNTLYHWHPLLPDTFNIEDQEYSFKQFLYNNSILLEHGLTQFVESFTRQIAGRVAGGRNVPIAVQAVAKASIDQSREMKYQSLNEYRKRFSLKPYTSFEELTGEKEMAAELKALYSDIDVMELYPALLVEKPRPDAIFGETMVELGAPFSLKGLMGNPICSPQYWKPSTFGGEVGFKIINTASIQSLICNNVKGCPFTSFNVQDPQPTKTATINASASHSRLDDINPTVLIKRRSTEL

[3] = organism: Mus musculus; assay: Compound was evaluated for its effective dose to inhibit exudate PGE-2
In short: (§1)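 Mice given compound or vehicle orally 18 h after air-pouch induction; 1 h later 500 µL sterile 1% carrageenan injected into pouch; sacrifice 5 h after carrageenan. Pouch lavaged with 2 mL heparinized HBSS, kept on ice, PGE2 measured by EIA after solid-phase extraction. ED50 from 3 or 4 dose points, at least 8 mice/group.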

[4] = target: Prostaglandin G/H synthase 1 (Homo sapiens, UniProt P23219); assay: Tested in vitro for inhibition against Prostaglandin G/H synthase 1 in human blood
[5] = Gastric toxicity of the compound.
In short: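 Male Swiss mice, fasted overnight with water, were dosed orally at 400 mg/kg or given vehicle, and killed by cervical dislocation 5 h later. The stomach was opened and mucosal damage scored blind from 0 (normal) to 5 (perforation). Mean ± SEM, 8 animals/group.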

[6] = organism: Mus musculus; assay: Compound was evaluated for its effective dose to inhibit gastric PGE-2; format: tissue-based; conditions: Stomach
In short: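 Mice with air pouches (18 h old) were dosed orally with compound or vehicle. After 1 h, 500 µL sterile 1% carrageenan was injected into the pouch, and mice were killed 5 h later. Pouch lavage (heparinized HBSS) was cooled on ice, and PGE2 was measured by EIA after solid-phase extraction. Excised stomachs were rinsed and incubated 15 min in PBS, and supernatant PGE2 was measured by EIA. ED50 from 3 or 4 doses, at least 8 mice/group.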

[7] = target: T3, Prostaglandin G/H synthase 2 (Homo sapiens, UniProt P35354)
T3 sequence (P35354 whole entry): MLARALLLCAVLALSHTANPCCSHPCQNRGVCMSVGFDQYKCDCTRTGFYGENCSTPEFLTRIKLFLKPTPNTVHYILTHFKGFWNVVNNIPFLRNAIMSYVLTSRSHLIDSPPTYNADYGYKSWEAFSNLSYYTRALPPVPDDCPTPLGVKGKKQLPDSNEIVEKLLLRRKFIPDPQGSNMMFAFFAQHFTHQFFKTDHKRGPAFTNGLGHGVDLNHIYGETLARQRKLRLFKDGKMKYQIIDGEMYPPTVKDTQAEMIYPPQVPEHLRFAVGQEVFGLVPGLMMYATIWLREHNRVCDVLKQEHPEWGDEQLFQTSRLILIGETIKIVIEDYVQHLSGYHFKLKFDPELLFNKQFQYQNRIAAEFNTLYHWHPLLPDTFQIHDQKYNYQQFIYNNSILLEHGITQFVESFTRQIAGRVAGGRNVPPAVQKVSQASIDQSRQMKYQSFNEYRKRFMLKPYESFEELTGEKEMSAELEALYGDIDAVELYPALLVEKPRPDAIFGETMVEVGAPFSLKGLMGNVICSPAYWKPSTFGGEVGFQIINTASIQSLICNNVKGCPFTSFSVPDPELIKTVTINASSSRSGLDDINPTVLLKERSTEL

[8] = test system: Rattus norvegicus; assay: Effective dose for inhibition of edema after oral administration (95% confidence limits); format: functional
In short: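 Adjuvant-induced arthritis in female Lewis rats, with oral dosing. Edema of the noninjected paw was read at day 21, 10 rats/group. ED50 was estimated by linear regression with 95% confidence limits.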

[9] = test system: Rattus norvegicus; assay: Inhibition of edema after oral administration at 2 mg/kg, twice daily; format: functional
In short: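 Adjuvant-induced arthritis in female Lewis rats. Compound was given orally at 2 mg/kg twice daily, and noninjected paw edema inhibition was read at day 21, 10 rats/group.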

[10] = organism: Mus musculus; assay: Compound was evaluated for its effective dose to inhibit exudate PGE-2; In active; in short: as §1
[11] = test system: Rattus norvegicus; assay: Inhibition of edema after oral administration at 2 mg/kg/day; format: functional
In short: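 Adjuvant-induced arthritis in female Lewis rats. Compound was given orally at 2 mg/kg/day, and noninjected paw edema inhibition was read at day 21, 10 rats/group.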

Chain of Prostaglandin G/H synthase 1 (Homo sapiens, UniProt P23219) (P23219 whole entry): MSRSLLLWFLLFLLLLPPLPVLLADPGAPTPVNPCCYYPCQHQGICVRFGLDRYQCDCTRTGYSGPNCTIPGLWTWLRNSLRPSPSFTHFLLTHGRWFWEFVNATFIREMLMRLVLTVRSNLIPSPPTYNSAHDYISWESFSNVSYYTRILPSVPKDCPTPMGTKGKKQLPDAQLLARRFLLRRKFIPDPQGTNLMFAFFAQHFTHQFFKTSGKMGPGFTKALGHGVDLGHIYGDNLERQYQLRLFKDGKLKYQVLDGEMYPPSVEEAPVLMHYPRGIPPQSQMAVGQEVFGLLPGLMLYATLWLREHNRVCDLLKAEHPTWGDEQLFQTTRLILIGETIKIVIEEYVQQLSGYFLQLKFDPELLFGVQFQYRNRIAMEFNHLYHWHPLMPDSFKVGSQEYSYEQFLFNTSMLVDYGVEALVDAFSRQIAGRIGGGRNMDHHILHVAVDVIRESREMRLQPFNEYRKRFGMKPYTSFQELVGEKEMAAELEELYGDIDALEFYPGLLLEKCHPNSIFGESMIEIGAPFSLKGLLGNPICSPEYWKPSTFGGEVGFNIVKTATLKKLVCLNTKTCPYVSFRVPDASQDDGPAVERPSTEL

SMILES	IC50 [1]	IC50 [2]	also measured
Fc1ccc(-c2[nH]c(-c3ccc(F)cc3)c3c2C2CCC3C2)cc1	–	–	ED50 [3]: 6.8 mg/kg; IC50 [4]: 1000 nM; Gastric score [5]: 0.3; ED50 [6]: > 40 mg/kg; IC50 [7]: 0.08 nM; ED50 [8]: 0.35 mg/kg/day
COc1ccc2c(c1)c(CC(=O)O)c(C)n2C(=O)c1ccc(Cl)cc1 [INDOMETHACIN]	–	–	Gastric score [5]: 2.4
c1ccc(-c2cc(-c3ccccc3)n3c2CCC3)cc1	< 1000 nM	50 nM	–
c1ccc(C2NC(c3ccccc3)c3ccccc32)cc1 (stereo not drawn)	> 2500 nM	–	–
c1ccc(-c2cc3n(c2-c2ccccc2)CCC3)cc1	< 1000 nM	10 nM	–
CC1=C(C)Cc2c(c(-c3ccccc3)n(C)c2-c2ccccc2)C1	–	> 1000 nM	–
c1cc(-c2[nH]c(-c3ccncc3)c3c2C2CCC3C2)ccn1	–	> 100 nM	–
CNc1cc(-c2[nH]c(-c3ccc(F)c(NC)c3)c3c2C2CCC3C2)ccc1F	–	> 100 nM	–
Cc1ccc(-c2[nH]c(-c3ccc(C)cc3)c3c2CCCC3)cc1	500 nM	–	IN [10]: inactive

Now from value to compound, other results behind:

IC50 [1]	IC50 [2]	SMILES	also measured
1000 nM	21.3 nM	COc1ccc(-c2[nH]c(-c3ccc(OC)cc3)c3c2CCCC3)cc1	–
100 nM	2.9 nM	Fc1ccc(-c2[nH]c(-c3ccc(F)cc3)c3c2CCC3)cc1	inhibition in vivo at 2 mg/kg [9]: 14%; ED50 [3]: 20 mg/kg; Gastric score [5]: 0.7; ED50 [6]: > 80 mg/kg
> 5000 nM	700 nM	CS(=O)(=O)c1ccc(-c2[nH]c(-c3ccc(F)cc3)c3c2C2CCC3C2)cc1 (stereo not drawn)	–
100 nM	2.6 nM	c1ccc(-c2[nH]c(-c3ccccc3)c3c2C2CCC3C2)cc1	ED50 [3]: 20 mg/kg; Gastric score [5]: 0.3; ED50 [6]: 80 mg/kg
–	> 100 nM	Fc1ccc(C2NC(c3ccc(F)cc3)c3ccccc32)cc1 (stereo not drawn)	–
1000 nM	> 100 nM	c1cn(-c2ccc(-c3[nH]c(-c4ccc(-n5ccnc5)cc4)c4c3CCCC4)cc2)cn1	–
> 100 nM	14.5 nM	CC1=C(C)Cc2c(-c3ccccc3)[nH]c(-c3ccccc3)c2C1	–
1000 nM	> 100 nM	c1ccc(-c2[nH]c(-c3ccccc3)c3c2CNC3)cc1	–
500 nM	4.5 nM	Fc1ccc(-c2[nH]c(-c3ccc(F)cc3)c3c2C2C=CC3C2)cc1	–
100 nM	1.7 nM	Fc1ccc(-c2[nH]c(-c3ccc(F)cc3)c3c2CCCC3)cc1	ED50 [3]: 20 mg/kg; inhibition in vivo at 2 mg/kg/day [11]: 15%; ED50 [6]: 50 mg/kg
1000 nM	1.8 nM	Nn1c(-c2ccccc2)c2c(c1-c1ccccc1)CCCC2	–
